The record followed here is ChEMBL document CHEMBL1132376, “Synthesis, structure-activity relationships, and RARgamma-ligand interactions of nitrogen heteroarotinoids” (J Med Chem, 1999).

The structures appear in SMILES notation.

Assay [1] can be described thus: Percent transcriptional activation relative to 9-cis RA in CV-1 cells expressing Retinoid X receptor RXR alpha. The class given is functional, Mus musculus. An outline of the steps: (§1)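 CV-1 cells were transiently cotransfected with a human RARα/β/γ or mouse RXRα/β/γ expression vector (100 ng), βRARE-tk-CAT reporter (500 ng) and β-gal control (100 ng). Retinoids (10^-10–10^-5 M, 0.1% DMSO) were added 16–18 h later for 24 h, and CAT and β-gal were read by ELISA. Efficacy = maximal activity ÷ 9-cis-RA maximal activity. Triplicates were run in at least two experiments.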

The nature of assay [2]: The compound was evaluated for Tissue Transglutaminase induction. An outline of the steps: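 HEL cells ((1–2) × 10^5/mL) were exposed to 10 µM retinoid for 48 h, washed in PBS and sonicated in Tris/NaCl/EDTA/PMSF buffer (pH 7.4). TGase was measured as Ca2+-dependent [14C]putrescine incorporation into N,N-dimethylcasein, counting acid-insoluble radioactivity, with Lowry protein. Efficacy is expressed relative to maximal t-RA activity.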

A further assay has as its system SCC-2. In words: Percent of growth inhibition of Cell line SCC-2(Head and Neck) by the compound. In kind it is functional, Homo sapiens. In outline:
(§2)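 Carcinoma cell lines were seeded at 2000–4000 cells/well and dosed the next day at 10 µM against a DMSO control. After 72 h cells were TCA-fixed, SRB-stained and the dye solubilized in Tris-HCl, then OD was read. Triplicates were averaged, and % inhibition = (1 − treated/control OD) × 100.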

Assay [3] in a line: Percent transcriptional activation relative to 9-cis RA in CV-1 cells expressing Retinoic acid receptor RAR gamma. In kind it is functional, Homo sapiens. An outline of the steps: as §1
Another assay relates to Caov-3 cell line. In words: Percent of growth inhibition of Cell line Caov-3(Ovarian) by the compound. In kind it is functional, Homo sapiens. In outline: as §2
Assay [4] has as its system CC-1. As to the kind of experiment: Percent inhibition of CC-1 cervical cell proliferation. In kind it is functional, Homo sapiens. In outline: as §2
Another assay has as its system SCC-38. As to the kind of experiment: Percent of growth inhibition of Cell line SCC-38(Head and Neck) by the compound. The class given is functional, Homo sapiens. In outline: as §2
The target of assay [5] is T1, Retinoic acid receptor alpha (Homo sapiens) (UniProt P10276).
T1 sequence (whole entry): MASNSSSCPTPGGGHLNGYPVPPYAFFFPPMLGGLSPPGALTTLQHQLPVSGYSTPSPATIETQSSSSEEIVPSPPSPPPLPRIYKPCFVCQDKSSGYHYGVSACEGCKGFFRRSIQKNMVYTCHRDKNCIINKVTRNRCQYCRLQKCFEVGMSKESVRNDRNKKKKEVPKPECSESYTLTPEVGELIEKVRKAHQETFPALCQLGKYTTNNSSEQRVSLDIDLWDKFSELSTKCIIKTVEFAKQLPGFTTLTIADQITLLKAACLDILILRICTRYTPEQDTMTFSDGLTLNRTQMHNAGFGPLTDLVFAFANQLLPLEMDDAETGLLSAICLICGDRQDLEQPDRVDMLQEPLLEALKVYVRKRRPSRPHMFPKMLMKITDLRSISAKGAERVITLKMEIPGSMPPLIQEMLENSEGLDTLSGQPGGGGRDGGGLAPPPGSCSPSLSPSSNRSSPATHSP
As to the kind of experiment: Percent transcriptional activation relative to 9-cis RA in CV-1 cells expressing Retinoic acid receptor RAR alpha. In kind it is functional, cell-based. An outline of the steps: as §1

Assay [6] concerns the target T2, Retinoic acid receptor RXR-gamma (Mus musculus) (UniProt P28705).
T2 sequence (whole entry): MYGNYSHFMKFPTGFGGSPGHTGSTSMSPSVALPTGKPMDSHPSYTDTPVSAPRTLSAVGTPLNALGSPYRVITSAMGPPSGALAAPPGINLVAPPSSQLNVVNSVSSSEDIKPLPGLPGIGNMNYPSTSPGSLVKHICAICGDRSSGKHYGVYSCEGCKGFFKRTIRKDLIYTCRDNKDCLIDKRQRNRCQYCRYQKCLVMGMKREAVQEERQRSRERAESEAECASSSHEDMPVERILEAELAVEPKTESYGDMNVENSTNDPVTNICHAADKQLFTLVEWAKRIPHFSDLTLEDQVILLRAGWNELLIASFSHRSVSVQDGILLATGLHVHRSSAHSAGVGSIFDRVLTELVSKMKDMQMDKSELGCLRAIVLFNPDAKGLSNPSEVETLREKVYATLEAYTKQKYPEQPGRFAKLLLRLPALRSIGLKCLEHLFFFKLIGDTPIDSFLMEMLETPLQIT
In words: Percent transcriptional activation relative to 9-cis RA in CV-1 cells expressing Retinoid X receptor RXR gamma. In kind it is functional, cell-based. An outline of the steps:
as §1

Assay [7] deals with T3, Retinoic acid receptor RXR-gamma (Mus musculus, UniProt P28705).
T3 sequence (P28705 whole entry): T2 sequence (whole entry)
As to the kind of experiment: Transcriptional activation in CV-1 cells expressing Retinoid X receptor RXR gamma. The class given is functional, cell-based. An outline of the steps: (§3)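 CV-1 cells were cotransfected with a human RAR or mouse RXR subtype vector, βRARE-tk-CAT reporter and β-gal internal control. Retinoids were applied at 10^-10–10^-5 M (0.1% DMSO) for 24 h, then CAT/β-gal was measured by ELISA. Potency is the concentration giving half of the agent's own maximal activity. Triplicates were run in at least two experiments.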

The next assay relates to SiHa. As to the kind of experiment: Percent of growth inhibition of Cell line SiHa (Cervix) by the compound. In kind it is functional, Homo sapiens. An outline of the steps:
as §2

A further assay relates to SW 954. In words: Percent of growth inhibition of Cell line SW954 (Vulvar) by the compound. In kind it is functional, Homo sapiens. An outline of the steps: as §2
A short description of assay [8]: Transcriptional activation in CV-1 cells expressing Retinoic acid receptor RAR gamma. Conditions: Homo sapiens. In kind it is functional, cell-based. In outline:
as §3

Assay [9] concerns the target T4, Retinoic acid receptor beta (Homo sapiens) (UniProt P10826).
T4 sequence (whole entry): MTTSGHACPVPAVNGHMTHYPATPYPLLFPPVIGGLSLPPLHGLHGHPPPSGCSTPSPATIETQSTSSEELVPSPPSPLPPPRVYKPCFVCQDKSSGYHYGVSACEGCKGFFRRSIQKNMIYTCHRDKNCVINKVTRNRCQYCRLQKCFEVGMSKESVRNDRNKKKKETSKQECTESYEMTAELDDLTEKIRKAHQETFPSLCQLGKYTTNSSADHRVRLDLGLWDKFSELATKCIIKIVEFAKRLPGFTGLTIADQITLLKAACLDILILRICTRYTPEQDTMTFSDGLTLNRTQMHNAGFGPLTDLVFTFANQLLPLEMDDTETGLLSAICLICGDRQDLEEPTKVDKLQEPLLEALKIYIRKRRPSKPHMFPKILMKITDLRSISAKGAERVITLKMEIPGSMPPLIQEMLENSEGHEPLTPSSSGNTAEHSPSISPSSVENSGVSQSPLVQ
As to the kind of experiment: Percent transcriptional activation relative to 9-cis RA in CV-1 cells expressing Retinoic acid receptor RAR beta. The class given is functional, cell-based. An outline of the steps:
as §1

A short description of assay [10]: Transcriptional activation in CV-1 cells expressing Retinoid X receptor RXR alpha. In kind it is functional, cell-based. In outline:
as §3

For the next assay, the system named is SW 962. In words: Percent of growth inhibition of Cell line SW962 (Vulvar) by the compound. The class given is functional, Homo sapiens. In outline:
as §2

The test system of the next assay is SK-OV-3. In words: Percent of growth inhibition of Cell line SKOV-3(Ovarian) by the compound. In kind it is functional, Homo sapiens. An outline of the steps: as §2
The target in assay [11] is T5, Retinoic acid receptor RXR-beta (Mus musculus) (UniProt P28704).
T5 sequence (whole entry): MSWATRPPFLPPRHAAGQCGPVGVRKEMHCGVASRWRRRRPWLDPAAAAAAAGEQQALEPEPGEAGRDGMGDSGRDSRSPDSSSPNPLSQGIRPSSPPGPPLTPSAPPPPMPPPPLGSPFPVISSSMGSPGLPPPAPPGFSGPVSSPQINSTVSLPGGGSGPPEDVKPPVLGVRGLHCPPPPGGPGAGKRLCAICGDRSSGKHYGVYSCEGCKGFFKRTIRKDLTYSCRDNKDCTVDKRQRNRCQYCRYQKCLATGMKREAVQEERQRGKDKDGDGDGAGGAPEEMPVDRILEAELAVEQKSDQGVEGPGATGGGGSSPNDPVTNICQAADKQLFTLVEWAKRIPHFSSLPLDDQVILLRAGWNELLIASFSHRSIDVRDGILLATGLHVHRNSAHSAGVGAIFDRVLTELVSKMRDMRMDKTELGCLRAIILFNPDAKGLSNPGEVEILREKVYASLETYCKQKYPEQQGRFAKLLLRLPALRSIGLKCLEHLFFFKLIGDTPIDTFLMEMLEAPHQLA
In words: Percent transcriptional activation relative to 9-cis RA in CV-1 cells expressing Retinoid X receptor RXR beta. In kind it is functional, cell-based. In outline: as §1

Assay [12] concerns the target T6, Retinoic acid receptor beta (Homo sapiens, UniProt P10826).
T6 sequence (P10826 whole entry): T4 sequence (whole entry)
As to the kind of experiment: Transcriptional activation in CV-1 cells expressing Retinoic acid receptor RAR beta. The class given is functional, cell-based. In outline:
as §3

Assay [13] has as its target T7, Retinoic acid receptor alpha (Homo sapiens, UniProt P10276).
T7 sequence (P10276 whole entry): T1 sequence (whole entry)
In words: Transcriptional activation in CV-1 cells expressing human Retinoic acid receptor alpha. The class given is functional, cell-based. In outline: as §3

Assay [14] concerns the target T8, Retinoic acid receptor RXR-beta (Mus musculus, UniProt P28704).
T8 sequence (P28704 whole entry): T5 sequence (whole entry)
In words: Transcriptional activation in CV-1 cells expressing Retinoid X receptor RXR beta. In kind it is functional, cell-based. An outline of the steps: as §3

Assay [15] deals with CC-1. As to the kind of experiment: Percent of growth inhibition of Cell line CC-1(Cervix) by the compound. The class given is functional, Homo sapiens. An outline of the steps: as §2

Usually Inhibition stands for the change of the read-out against control, counted positive when it falls. Low values mean a response near the control, high ones a response far below the control. One may read the EC50 as the concentration needed to bring the measured effect to its halfway point. For `CCOC(=O)c1ccc(OC(=O)c2cc3c(cc2C)N(C)CCC3(C)C)cc1`, the Efficacy worked out at 53% in assay [1]; 103% in [3]; 64% in [5]; 52% in [6]; 63% in assay [9]; 55% in assay [11]. In addition, the Induction in assay [2] amounted to 49. Further, the Inhibition with SCC-2 was 20%; with Caov-3 cell line, 10%; in the assay with CC-1 [4], 20%; in the assay on SCC-38 it was 20%; in the assay on SiHa, 26%; in the assay with SW 954, 77%. For the same compound, the Inhibition in the assay on SW 962 was determined as 80%; with SK-OV-3, 0%. For the same compound, the EC50 in [7] worked out at 49 nM; in assay [8], 6 nM; in assay [10], 102 nM; in assay [12], 92 nM; in assay [13], 796 nM; in [14], 70 nM.

In the case of `CC1=C(/C=C/C(C)=C\C=C\C(C)=C\C(=O)O)C(C)(C)CCC1` [ALITRETINOIN], the Inhibition in the assay with SCC-2 is 25%; in the assay on Caov-3 cell line, 25%; with SCC-38, 24%; in the assay with SiHa, 25%; in the assay with CC-1 [15] it was 15%; with SW 954, 35%. Further, the Inhibition was found to be 30% in the assay with SW 962 and 27% in the assay with SK-OV-3.

In the case of `CCOC(=O)c1ccc(OC(=O)c2ccc3c(c2)C(C)(C)CCN3C)cc1`, the Efficacy in assay [1] was found to be 47%; in assay [3] it was 0%; in assay [5], 45%; in assay [6], 52%; in assay [9], 64%; in [11] it was 53%. In [2], the Induction is 37. The Inhibition in the assay with SCC-2 came out at 20%; in the assay with Caov-3 cell line it was 0%; with CC-1 [4], 25%; in the assay with SCC-38, 20%; in the assay with SiHa, 40%; in the assay on SW 954 it was 35%. Also, the figures for the Inhibition in the assay on SW 962 and in the assay with SK-OV-3 were 15% and 0%, respectively. Also, the EC50 in assay [7] worked out at 20 nM; in assay [10] it was 601 nM; in assay [12] it was 256 nM; in [13], 1130 nM; in [14], 33 nM.

`CCOC(=O)c1ccc(OC(=O)c2ccc3c(c2)C(C)(C)CCN3C(C)C)cc1`: the Efficacy in assay [1] was found to be 62%; in assay [3], 0%; in assay [5], 59%; in [6], 47%; in [9], 71%; in assay [11], 45%. Further, the Induction in assay [2] was 49. Besides, the Inhibition in the assay with SCC-2 is 24%; with Caov-3 cell line, 13%; in the assay with CC-1 [4], 15%; in the assay with SCC-38 it was 25%; in the assay with SiHa, 25%; in the assay with SW 954 it was 49%. Also, the Inhibition is on record as 25% in the assay on SW 962 and 2% in the assay on SK-OV-3. Besides, the EC50 in [7] worked out at 27 nM; in assay [10], 12 nM; in assay [12], 41 nM; in assay [13] it was 217 nM; in assay [14], 47 nM.

On to `C/C(=C/c1ccc(C(=O)O)cc1)c1ccc2c(c1)C(C)(C)CCC2(C)C`, for which the Inhibition is given as 15% with Caov-3 cell line, 30% in the assay with SW 954, 20% in the assay with SW 962 and 20% in the assay with SK-OV-3.
